From ChEMBL document CHEMBL4354819, “Discovery of Novel Small Molecule Dual Inhibitors Targeting Toll-Like Receptors 7 and 8” (J Med Chem, 2019)
Values belong to the compound of their own block, whether it stands above or below them. Activity calls are given as the source filed them. The calls are words filed in the database; no cut-off is given here.

Experiments:
[1] = molecular target: Toll-like receptor 7 (Mus musculus) (UniProt P58681); assay: Inhibition of endogenous mouse TLR7 in mouse RAW264.7 cells assessed as resiquimod-induced NO production at < 5 uM incubated for 18 to 24 hrs
Chain of Toll-like receptor 7 (Mus musculus) (P58681 whole entry, looked up): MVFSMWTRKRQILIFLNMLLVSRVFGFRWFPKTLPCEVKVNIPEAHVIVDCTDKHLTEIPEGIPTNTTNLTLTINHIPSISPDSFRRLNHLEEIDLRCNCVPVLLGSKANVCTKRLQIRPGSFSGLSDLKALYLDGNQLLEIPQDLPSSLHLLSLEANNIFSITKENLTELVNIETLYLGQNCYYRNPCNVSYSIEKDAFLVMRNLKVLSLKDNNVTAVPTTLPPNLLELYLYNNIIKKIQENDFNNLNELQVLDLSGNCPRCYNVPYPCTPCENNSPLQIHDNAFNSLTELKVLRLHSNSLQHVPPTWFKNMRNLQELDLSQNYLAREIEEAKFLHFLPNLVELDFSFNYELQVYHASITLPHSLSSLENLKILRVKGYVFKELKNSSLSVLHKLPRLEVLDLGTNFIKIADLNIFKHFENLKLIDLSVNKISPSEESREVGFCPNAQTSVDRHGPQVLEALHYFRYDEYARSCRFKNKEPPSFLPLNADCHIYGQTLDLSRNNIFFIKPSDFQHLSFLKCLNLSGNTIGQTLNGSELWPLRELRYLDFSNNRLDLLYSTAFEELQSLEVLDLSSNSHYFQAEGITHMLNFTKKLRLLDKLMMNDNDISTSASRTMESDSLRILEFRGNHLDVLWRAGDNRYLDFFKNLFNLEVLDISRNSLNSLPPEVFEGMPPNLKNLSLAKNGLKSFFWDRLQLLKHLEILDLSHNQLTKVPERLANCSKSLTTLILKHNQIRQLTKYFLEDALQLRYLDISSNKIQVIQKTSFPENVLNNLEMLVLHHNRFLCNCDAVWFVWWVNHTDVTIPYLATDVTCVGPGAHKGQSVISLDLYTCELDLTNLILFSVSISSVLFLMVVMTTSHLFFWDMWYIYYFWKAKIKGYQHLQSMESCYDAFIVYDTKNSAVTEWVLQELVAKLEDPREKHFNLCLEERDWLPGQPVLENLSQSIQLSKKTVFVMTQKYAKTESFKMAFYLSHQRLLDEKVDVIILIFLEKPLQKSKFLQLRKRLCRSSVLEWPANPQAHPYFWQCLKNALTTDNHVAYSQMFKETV

[2] = molecular target: T1, Toll-like receptor 7 (Homo sapiens) (UniProt Q9NYK1); assay: Inhibition of human TLR7 expressed in HEK293 cells assessed as reduction in resiquimod-induced NFkappaB production at 5 to 20 uM incubated for 16 hrs by quanti-blue SEAP assay; type: cell-based
T1 sequence (whole entry): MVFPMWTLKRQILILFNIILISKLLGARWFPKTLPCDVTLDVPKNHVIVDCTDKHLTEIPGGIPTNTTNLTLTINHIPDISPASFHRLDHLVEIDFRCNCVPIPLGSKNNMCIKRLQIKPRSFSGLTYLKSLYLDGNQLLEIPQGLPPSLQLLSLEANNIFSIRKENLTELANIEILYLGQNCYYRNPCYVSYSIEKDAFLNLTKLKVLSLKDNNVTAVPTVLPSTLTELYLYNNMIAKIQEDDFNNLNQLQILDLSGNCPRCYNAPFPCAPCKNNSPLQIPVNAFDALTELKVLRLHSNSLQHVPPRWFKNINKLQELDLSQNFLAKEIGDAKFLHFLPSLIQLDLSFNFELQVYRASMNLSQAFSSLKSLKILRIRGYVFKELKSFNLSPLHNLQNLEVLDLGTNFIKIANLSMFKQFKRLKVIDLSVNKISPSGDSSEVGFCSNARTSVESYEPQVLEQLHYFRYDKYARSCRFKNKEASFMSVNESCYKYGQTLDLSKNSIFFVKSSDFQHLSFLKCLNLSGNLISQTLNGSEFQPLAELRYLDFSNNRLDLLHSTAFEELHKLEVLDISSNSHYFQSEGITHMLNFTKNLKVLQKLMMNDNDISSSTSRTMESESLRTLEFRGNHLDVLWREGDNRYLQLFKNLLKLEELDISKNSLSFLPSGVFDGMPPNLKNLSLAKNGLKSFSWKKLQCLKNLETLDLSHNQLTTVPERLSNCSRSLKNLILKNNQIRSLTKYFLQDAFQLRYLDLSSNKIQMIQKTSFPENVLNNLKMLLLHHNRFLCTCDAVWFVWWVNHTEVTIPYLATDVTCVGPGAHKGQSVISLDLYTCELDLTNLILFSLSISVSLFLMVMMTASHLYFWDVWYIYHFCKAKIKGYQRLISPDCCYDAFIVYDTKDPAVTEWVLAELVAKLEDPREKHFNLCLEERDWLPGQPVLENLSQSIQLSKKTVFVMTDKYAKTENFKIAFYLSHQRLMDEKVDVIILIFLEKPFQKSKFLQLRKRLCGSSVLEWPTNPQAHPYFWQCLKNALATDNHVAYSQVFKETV
Procedure, shortened: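 Selectivity panel in stably transfected HEK 293-Blue cells, each overexpressing one human TLR with an inducible SEAP reporter. Agonists: Pam3CSK4 (TLR1/2), Pam2CSK4 (TLR2/6), poly(I:C) (TLR3), LPS (TLR4), R848 (TLR7/8), ODN 2006 (TLR9). Cells were exposed to compound for 16 h. Activity = (raw − untreated)/(ligand + solvent − untreated), with ligand + solvent set as 100%.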

[3] = system: THP-1; assay: Inhibition of IFN mediated immune response in human THP1 cells assessed as inhibition of G3-YSD-induced cGAS signalling pathway at 5 to 20 uM incubated for 16 hrs by luciferase assay; type: functional, cell-based
Procedure, shortened: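 THP1-Dual monocytes carrying Lucia luciferase and SEAP reporters were stimulated with 3p-hpRNA (RIG-I agonist) or Y-form dsDNA G3-YSD (cGAS agonist), with or without compound. Secreted Lucia luciferase luminescence was measured as the type I IFN read-out. Mean ± s.d., n = 3 independent experiments.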

[4] = molecular target: T2, Toll-like receptor 8 (Homo sapiens) (UniProt Q9NR97); assay: Inhibition of human TLR8 expressed in HEK293 cells assessed as reduction in R848-induced NFkappaB production incubated for 16 hrs by quanti-blue SEAP assay; type: cell-based
T2 sequence (whole entry): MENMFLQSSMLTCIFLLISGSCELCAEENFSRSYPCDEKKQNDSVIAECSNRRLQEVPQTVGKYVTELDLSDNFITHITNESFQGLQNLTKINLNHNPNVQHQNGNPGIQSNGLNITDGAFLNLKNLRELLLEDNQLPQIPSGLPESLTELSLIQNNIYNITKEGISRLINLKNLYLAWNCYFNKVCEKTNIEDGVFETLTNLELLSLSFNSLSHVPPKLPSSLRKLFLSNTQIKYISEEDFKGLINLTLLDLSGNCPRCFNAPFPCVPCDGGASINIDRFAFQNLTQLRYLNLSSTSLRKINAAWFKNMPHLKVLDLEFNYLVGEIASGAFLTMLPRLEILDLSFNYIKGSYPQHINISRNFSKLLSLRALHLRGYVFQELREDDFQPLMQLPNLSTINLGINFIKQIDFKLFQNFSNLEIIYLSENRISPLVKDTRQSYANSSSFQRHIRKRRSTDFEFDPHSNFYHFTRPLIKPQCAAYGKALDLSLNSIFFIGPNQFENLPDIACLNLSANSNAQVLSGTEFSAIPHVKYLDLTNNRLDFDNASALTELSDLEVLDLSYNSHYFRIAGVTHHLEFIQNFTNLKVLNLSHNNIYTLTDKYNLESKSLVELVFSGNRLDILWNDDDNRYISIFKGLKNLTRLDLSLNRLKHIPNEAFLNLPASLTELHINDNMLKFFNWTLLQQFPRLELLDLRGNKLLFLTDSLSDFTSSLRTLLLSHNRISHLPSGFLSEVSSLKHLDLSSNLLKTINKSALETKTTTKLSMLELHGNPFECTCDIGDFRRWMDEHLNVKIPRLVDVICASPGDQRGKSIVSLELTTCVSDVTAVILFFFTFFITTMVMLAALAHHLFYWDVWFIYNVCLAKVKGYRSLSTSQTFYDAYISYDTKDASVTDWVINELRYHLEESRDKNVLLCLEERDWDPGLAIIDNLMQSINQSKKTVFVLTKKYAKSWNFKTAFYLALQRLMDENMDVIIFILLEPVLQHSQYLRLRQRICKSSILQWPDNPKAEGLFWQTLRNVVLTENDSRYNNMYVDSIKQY
Procedure, shortened: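 HEK 293-Blue cells stably expressing hTLR7 or hTLR8 with an inducible SEAP reporter were incubated 16 h with compound under 1 µg/mL R848 stimulation. SEAP was read at 620 nm. Data were normalized to the R848 control, and IC50 was taken from concentration-response curves. […] Mean ± s.d., n = 3 independent experiments.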

[5] = system: HEK293; assay: Cytotoxicity against human HEK293 cells transfected with human TLR8 assessed as reduction in cell viability up to 5 uM incubated for 16 hrs by WST-1 assay; type: cell-based; conditions: hek293, 16 h

inhibition [1]: inactive
SMILES: O=[N+]([O-])c1c(I)cccc1Oc1ccc(-c2nnco2)cc1

inhibition [2]: Active
SMILES: O=C(Nc1ccc(Oc2cncc(C(F)(F)F)c2)cc1)c1c(F)cccc1Cl
inhibition [3]: Active

inhibition [4]: Dose-dependent effect
SMILES: O=C(Nc1ccc(Oc2cc(C(F)(F)F)cc(C(F)(F)F)c2)cc1)c1c(F)cccc1Cl
Activity [5]: Non-Toxic
